The source made the active and inactive calls. The calls are words filed in the database; no cut-off is given here. Non-standard residues stand in square brackets, D forms with d. Residues, ends and D or L forms follow the SMILES beside them. ξ: configuration not given here. *: point of attachment. Phe(4-guanidino) = N=C(N)Nc1ccc(C[C@H](N)C(=O)O)cc1; Oic(3aξ,7aξ) = O=C(O)[C@@H]1CC2CCCCC2N1; Phe(4-F) = N[C@@H](Cc1ccc(F)cc1)C(=O)O; ACC = NC(=O)Cc1cc(=O)oc2cc(N*)ccc12; Met(O) = CS(=O)CC[C@H](N)C(=O)O
Assays:
[1] = molecular target: T1, Granzyme A (Homo sapiens) (UniProt P12544); assay: Binding affinity to Granzyme A active form (unknown origin) expressed in Pichia pastoris at 500 nM in presence of 1 uM methyl 4-[(3S)-3-[[2-[(2S)-2-[(1-diphenoxyphosphoryl-4-guanidinobutyl)carbamoyl]-2,3,3a,4,5,6,7,7a-octahydroindol-1-yl]-2-oxoethyl]carbamoyl]-3,4-dihydro-1H-isoquinolin-2-yl]-4-oxobutanoate by Western blot analysis
T1 sequence (whole entry): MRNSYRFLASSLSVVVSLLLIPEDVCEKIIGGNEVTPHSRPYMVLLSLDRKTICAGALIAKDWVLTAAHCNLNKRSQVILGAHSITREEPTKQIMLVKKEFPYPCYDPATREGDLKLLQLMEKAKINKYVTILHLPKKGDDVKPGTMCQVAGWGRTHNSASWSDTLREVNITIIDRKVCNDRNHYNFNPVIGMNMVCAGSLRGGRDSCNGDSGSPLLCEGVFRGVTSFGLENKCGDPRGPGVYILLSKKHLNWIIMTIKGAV
Summary of the method: (§1)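 Active GrA or proenzyme diluted to 250 nM final in pH 7.5 assay buffer, with or without 1 h preincubation with 1 μM diphenyl phosphonate inhibitor at 37 °C. Probe added at 500 nM final for another 1 h, then SDS/DTT, SDS-PAGE and transfer. Probe read at 658 nm, anti-GrA rabbit monoclonal with Alexa 488 secondary.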

[2] = molecular target: T1, Granzyme A (Homo sapiens); assay: Binding affinity to Granzyme A zymogen form (unknown origin) expressed in Pichia pastoris at 500 nM in presence of 1 uM compound 3 by Western blot analysis; summary of the method: as §1
[3] = molecular target: T1, Granzyme A (Homo sapiens); assay: Binding affinity to Granzyme A (unknown origin) expressed in Pichia pastoris assessed as appearance of fluorescent 35 kDa species at enzyme to probe ratio was 1:1 incubated for 5 mins by SDS-PAGE based in-gel detection method
Summary of the method: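 Recombinant GrA (Pichia pastoris) at 250 nM with 250 nM Cy5 probe (1:1) in Tris/NaCl/CaCl2/Tween-20 buffer pH 7.5, 37 °C, for 0–120 min. Reduced in SDS/DTT at 95 °C, run on 4–12% Bis-Tris SDS-PAGE, transferred to nitrocellulose, fluorescence read at 658 nm.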

[4] = molecular target: T1, Granzyme A (Homo sapiens); assay: Binding affinity to Granzyme A in human NK92 cells at 250 nM to 2 uM incubated for 1 hr by SDS-PAGE based in-gel detection assay; type: cell-based
[5] = molecular target: T1, Granzyme A (Homo sapiens); assay: Inhibition of Granzyme A (unknown origin) expressed in Pichia pastoris assessed as second- order inhibition rate constant (Kobs/I ratio) pre-incubated with SK15 substrate for 15 mins before enzyme addition by spectrofluorometry
Summary of the method: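 Recombinant GrA at 350 nM, pre-warmed at 37 °C, added to SK15 substrate that had been preincubated 15 min at 37 °C with varied inhibitor or probe (inhibitor range 714–333 nM, SK15 10 μM). Tris/NaCl/CaCl2/Tween-20 buffer, pH 7.5. AMC-type fluorescence at 355/460 nm under pseudo-first-order conditions to give kobs/I. Mean of at least three experiments with standard deviation.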

[6] = molecular target: T1, Granzyme A (Homo sapiens); assay: Binding affinity to Granzyme A in human NK92 cells at 1 uM treated 1 hr after GrA covalent inhibitor methyl 4-[(3S)-3-[[2-[(2S)-2-[(1-diphenoxyphosphoryl-4-guanidinobutyl)carbamoyl]-2,3,3a,4,5,6,7,7a-octahydroindol-1-yl]-2-oxoethyl]carbamoyl]-3,4-dihydro-1H-isoquinolin-2-yl]-4-oxobutanoate dosing and measured 30 mins to 2 hrs post dose by SDS-PAGE analysis; type: cell-based
[7] = molecular target: T2, Granzyme K (Homo sapiens) (UniProt P49863); assay: Inhibition of Granzyme K (unknown origin) expressed in Pichia pastoris using GrKref substrate by spectrofluorometry relative to control; conditions: concentration not given here
T2 sequence (whole entry): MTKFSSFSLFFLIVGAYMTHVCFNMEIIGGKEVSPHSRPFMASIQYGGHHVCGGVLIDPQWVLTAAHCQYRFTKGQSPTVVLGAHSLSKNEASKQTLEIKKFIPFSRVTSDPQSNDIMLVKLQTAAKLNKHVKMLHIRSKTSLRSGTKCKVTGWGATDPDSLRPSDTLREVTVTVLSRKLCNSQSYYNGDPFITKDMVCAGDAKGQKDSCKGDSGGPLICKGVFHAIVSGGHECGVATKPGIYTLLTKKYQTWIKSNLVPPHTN
Summary of the method: (§2)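 Each enzyme preincubated 30 min at 37 °C with 10 μM compound, then its matched ACC substrate added (SK15 for GrA, GrKref, GrBref, Ac-KVPL-ACC for GrM, and the PR3 and hNE substrates). Enzyme levels: GrK 488 nM, GrB 18 nM, GrM 74 nM, hNE 3.3 nM, PR3 3.4 nM. Reference substrates at 200 μM. Fluorescence read at 355/460 nm; residual activity relative to an untreated enzyme control.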

[8] = molecular target: T1, Granzyme A (Homo sapiens); assay: Binding affinity to Granzyme A active form (unknown origin) expressed in Pichia pastoris by Western blot analysis; summary of the method: as §1
[9] = molecular target: T1, Granzyme A (Homo sapiens); assay: Binding affinity to Granzyme A in human NK92 cells at 1 uM measured 30 mins to 2 hrs post dose by SDS-PAGE analysis; type: cell-based
[10] = molecular target: T3, Granzyme M (Homo sapiens) (UniProt P51124); assay: Inhibition of Granzyme M (unknown origin) expressed in Pichia pastoris using Ac-Lys-Val-Pro-Leu-ACC substrate by spectrofluorometry relative to control; summary of the method: as §2
T3 sequence (whole entry): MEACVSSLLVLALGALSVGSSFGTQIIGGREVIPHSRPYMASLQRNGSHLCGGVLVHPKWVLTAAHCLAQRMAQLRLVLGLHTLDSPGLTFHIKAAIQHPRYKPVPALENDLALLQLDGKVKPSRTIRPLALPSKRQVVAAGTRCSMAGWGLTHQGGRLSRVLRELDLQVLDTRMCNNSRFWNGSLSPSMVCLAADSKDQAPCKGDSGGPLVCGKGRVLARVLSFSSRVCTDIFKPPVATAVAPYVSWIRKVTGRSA

[11] = molecular target: Granzyme B (Homo sapiens) (UniProt P10144); assay: Inhibition of Granzyme B (unknown origin) expressed in Pichia pastoris using GrBref substrate by spectrofluorometry relative to control; summary of the method: as §2
[12] = molecular target: T1, Granzyme A (Homo sapiens); assay: Inhibition of Granzyme A (unknown origin) expressed in Pichia pastoris using SK15 substrate by spectrofluorometry relative to control; summary of the method: as §2
[13] = molecular target: T4, Myeloblastin (Homo sapiens) (UniProt P24158); assay: Inhibition of PR3 (unknown origin) expressed in Pichia pastoris using Ac-Glu(O-Bzl)-Lys(Ac)-Hyp(Bzl)-Nva-ACC substrate by spectrofluorometry relative to control; summary of the method: as §2
T4 sequence (whole entry): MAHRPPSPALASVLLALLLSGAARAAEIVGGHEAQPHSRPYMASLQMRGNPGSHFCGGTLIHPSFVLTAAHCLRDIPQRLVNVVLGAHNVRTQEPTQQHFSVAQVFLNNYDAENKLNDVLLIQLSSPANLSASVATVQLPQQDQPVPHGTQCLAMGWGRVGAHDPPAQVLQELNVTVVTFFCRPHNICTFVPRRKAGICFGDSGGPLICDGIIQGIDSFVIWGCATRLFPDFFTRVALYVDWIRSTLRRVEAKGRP

[14] = molecular target: T1, Granzyme A (Homo sapiens); assay: Binding affinity to Granzyme A zymogen form (unknown origin) expressed in Pichia pastoris by Western blot analysis; summary of the method: as §1
[15] = molecular target: T1, Granzyme A (Homo sapiens); assay: Binding affinity to Granzyme A (unknown origin) expressed in Pichia pastoris assessed as minimum concentration needed for GrA labeling at enzyme to probe ratio was 1:1 incubated for 5 to 30 mins by SDS-PAGE based in-gel detection method
Summary of the method: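 Recombinant GrA (Pichia pastoris), 250 nM, with probe at 10–500 nM for 30 min at 37 °C in pH 7.5 Tris/NaCl/CaCl2/Tween-20 buffer. SDS/DTT reduction, 4–12% Bis-Tris SDS-PAGE, transfer, and probe fluorescence at 658 nm, used to estimate the lowest labeling concentration.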

[16] = molecular target: T5, Neutrophil elastase (Homo sapiens) (UniProt P08246); assay: Inhibition of human neutrophil elastase expressed in Pichia pastoris using Ac-Arg(NO)2-Glu(Bzl)-Oic-Abu-ACC substrate by spectrofluorometry relative to control; summary of the method: as §2
T5 sequence (whole entry): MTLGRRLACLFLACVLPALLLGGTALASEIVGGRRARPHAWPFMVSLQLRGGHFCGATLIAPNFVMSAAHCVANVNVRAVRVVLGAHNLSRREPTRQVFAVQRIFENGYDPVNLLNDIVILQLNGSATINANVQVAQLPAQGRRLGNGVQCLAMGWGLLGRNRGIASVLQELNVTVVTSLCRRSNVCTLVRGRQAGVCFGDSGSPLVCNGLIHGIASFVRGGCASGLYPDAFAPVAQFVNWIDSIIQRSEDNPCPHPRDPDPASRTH

[17] = molecular target: T1, Granzyme A (Homo sapiens); assay: Substrate activity at Granzyme A (unknown origin) expressed in Pichia pastoris incubated for 30 mins by fluorescence based assay
[18] = molecular target: Granzyme B (Homo sapiens) (UniProt P10144); assay: Substrate activity at Granzyme B (unknown origin) expressed in Pichia pastoris assessed as compound hydrolysis at 200 uM incubated for 30 mins by fluorescence based assay relative to control

Chain of Granzyme B (Homo sapiens) (P10144 whole entry): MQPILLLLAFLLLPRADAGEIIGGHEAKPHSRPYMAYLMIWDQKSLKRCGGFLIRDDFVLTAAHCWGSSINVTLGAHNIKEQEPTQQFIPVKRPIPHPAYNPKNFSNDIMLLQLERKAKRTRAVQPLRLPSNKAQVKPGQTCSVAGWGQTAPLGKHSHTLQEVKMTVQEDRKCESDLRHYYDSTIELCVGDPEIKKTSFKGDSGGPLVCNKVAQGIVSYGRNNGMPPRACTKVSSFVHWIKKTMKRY

CN1\C(=C/C=C/C=C/C2N(CCCCCC(=O)NCCCCCC(=O)N3Cc4ccccc4C[C@H]3C(=O)NCC(=O)N3C4CCCCC4C[C@H]3C(=O)NC(CCCNC(=N)N)P(=O)(Oc3ccccc3)Oc3ccccc3)c3ccccc3C2(C)C)C(C)(C)c2ccccc21 (stereo partly drawn)
Activity [1]: inactive
Activity [2]: inactive
Activity [3]: Active
Activity [4]: Active
Ratio [5]: 3520 s⁻¹ M⁻¹
Activity [6]: inactive
inhibition [7]: 3%
Activity [8]: Active
Activity [9]: Active
inhibition [10]: inactive
inhibition [11]: inactive
inhibition [12]: inactive
inhibition [13]: inactive
Activity [14]: inactive
MEC [15]: 50 nM
inhibition [16]: inactive

CC(=O)N[C@@H](CC[S+](C)[O-])C(=O)NCC(=O)N1CC(OCc2ccccc2)C[C@H]1C(=O)N[C@@H](CCCNC(=N)N)C(=O)Nc1ccc2c(CC(N)=O)cc(=O)oc2c1 (stereo partly drawn)
Activity [17]: Active

CC[C@H](C)[C@H](NC(C)=O)C(=O)NCC(=O)N1C2CCCCC2C[C@H]1C(=O)N[C@@H](CCCNC(=N)N)C(=O)Nc1ccc2c(CC(N)=O)cc(=O)oc2c1 (stereo partly drawn) (Ac-IG[Oic(3aξ,7aξ)]R-{ACC})
Activity [17]: Active
Activity [18]: Active

CC[C@H](C)[C@H](NC(C)=O)C(=O)NCC(=O)N1C2CCCCC2C[C@H]1C(=O)N[C@@H](Cc1ccc(NC(=N)N)cc1)C(=O)Nc1ccc2c(CC(N)=O)cc(=O)oc2c1 (stereo partly drawn) (Ac-IG[Oic(3aξ,7aξ)][Phe(4-guanidino)]-{ACC})
Activity [17]: Active

CC(=O)N[C@@H](CC[S+](C)[O-])C(=O)NCC(=O)N[C@@H](Cc1ccc(F)cc1)C(=O)N[C@@H](CCCNC(=N)N)C(=O)Nc1ccc2c(CC(N)=O)cc(=O)oc2c1 (stereo partly drawn) (Ac-[Met(O)]G[Phe(4-F)]R-{ACC})
Activity [17]: Active

CC(=O)N1Cc2ccccc2C[C@H]1C(=O)NC(CCc1nc2ccccc2s1)C(=O)N1C2CCCCC2C[C@H]1C(=O)N[C@@H](CCCNC(=N)N)C(=O)Nc1ccc2c(CC(N)=O)cc(=O)oc2c1 (stereo partly drawn)
Activity [17]: Active

CC(=O)N[C@@H](CC[S+](C)[O-])C(=O)NCC(=O)N1CC(OCc2ccccc2)C[C@H]1C(=O)N[C@@H](Cc1ccc(NC(=N)N)cc1)C(=O)Nc1ccc2c(CC(N)=O)cc(=O)oc2c1 (stereo partly drawn)
Activity [17]: Active

— ChEMBL document CHEMBL4342470, “Detection of Active Granzyme A in NK92 Cells with Fluorescent Activity-Based Probe” (J Med Chem, 2020)
